Test results from ChEMBL document CHEMBL5252539, “In vitro biological evaluation of new antimycobacterial salicylanilide-tuftsin conjugates” (Eur J Med Chem, 2017).
≈ marks a conversion by molar mass, not a printed value. Calls of active or inactive are those of the source. The calls are words filed in the database; no cut-off is given here. *1 amine or outer side, *2 acyl side, *3 side chain or, on linkers, in order; H or OH if unused. Where a SMILES comes first, the peptide text is derived from it. [ ]: non-standard residue; d: D form. The star is where a group is joined. X1 = C/C(=N\OCC(=O)[*:2])c1ccc(N[*:1])cc1; Benzoyl(5-Br-2-OH) = O=C(c1cc(Br)ccc1O)*; Palmitoyl = CCCCCCCCCCCCCCCC(=O)*; Decanoyl = CCCCCCCCCC(=O)*

Legend:
[1] = Stability of the compound in DMSO at 4 degree C at 2 mM up to 3 weeks by reverse phase HPLC analysis; format: physicochemical; details: 504 h, 2000 µM
How it was run: (§1)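 Stability followed by analytical RP-HPLC and mass spectrometry under assay conditions: in DMSO at 4 °C over 3 weeks, in serum-free RPMI-1640 at 37 °C over 1 week, and in complete RPMI-1640 at 37 °C over 1 day.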

[2] = Retention time of the compound by RP-HPLC analysis; format: physicochemical
How it was run: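 Analytical RP-HPLC on a C18 column (5 μm, 100 Å, 4.6 × 150 mm). Eluent A 0.1% TFA in water, eluent B 0.1% TFA in acetonitrile-water 80:20. Gradient 0% B for 5 min, to 60% B at 15 min, to 100% B at 25 min. Flow 1 mL/min, detection at 220 nm.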

[3] = Stability in rat liver lysosomal homogenate assessed as drug degradation at 50 uM and measured upto 24 hrs by HPLC-MS analysis; format: ADME, subcellular, Lysosome; details: tissue homogenate
How it was run: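 Conjugates incubated in rat liver lysosomal homogenate. Reaction mixtures sampled at 5 min, 1 h, 2 h, 4 h, 8 h and 24 h and analysed by HPLC-MS (chromatograms and mass spectra) to identify intact conjugate, fragments and cleavage sites.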

[4] = Selectivity index, ratio of IC50 for cytostatic activity against human MONO-MAC-6 cells to MIC for antimycobacterial activity against Mycobacterium tuberculosis H37Rv ATCC 27294; format: toxicity, cell-based; details: read-out: Selectivity Index
How it was run: (§2)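 MTT assay on MonoMac6 or HepG2 cells after 24 h exposure, top concentration 200 µM. SI = IC50 (µM)/MIC (µM) against H37Rv from the 4-week Sula medium assay.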

[5] = system: Mycobacteroides abscessus; assay: Antimycobacterial activity against Mycobacterium abscessus ATCC 19977 assessed as reduction in bacterial growth after 7 days by serial dilution method; format: functional; details: ATCC 19977, 168 h, time 7 day
How it was run: (§3)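 MIC determined in Sula semisynthetic medium, pH 6.5, 1 week incubation. Growth inhibition confirmed by plating on Löwenstein-Jensen solid medium and counting CFU. Bacteria inoculated without drug served as growth control.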

[6] = Cytotoxicity against mouse bone marrow derived macrophages assessed as reduction in cell viability incubated for 48 hrs by MTT assay; format: toxicity, cell-based, Macrophage
How it was run: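 Murine bone marrow-derived macrophages exposed for 48 h, viability by MTT. Highest concentration tested 100 µM. IC50 taken from dose-response curves.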

[7] = system: Mycobacterium tuberculosis; assay: Antimycobacterial activity against Mycobacterium tuberculosis H37Rv ATCC 27294 assessed as reduction in bacterial growth after 21 days by serial dilution method; format: functional; details: H37Rv ATCC 27294, 504 h, time 21 day
How it was run: (§4)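 Broth MIC in Sula semisynthetic medium, pH 6.5; 4-week incubation, with 21-day values […] where indicated. Drug-free inoculated bacteria served as growth control. MIC also expressed as drug content (µg/mL) = MIC (µM) × average SAL molar mass × number of SAL per conjugate / 1000.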

[8] = system: Mycobacterium tuberculosis; assay: […] antimycobacterial activity against Mycobacterium tuberculosis H37Rv ATCC 27294 infected in human MONO-MAC-6 cells assessed as reduction in colony forming unit at 125 uM for 6 days by colony counting based analysis; format: functional, organism-based; details: time 6.0 day
How it was run: (§5)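 MonoMac6 monolayers infected with H37Rv, then treated with compound at 125 or 250 µM for 3 days. Treatment repeated with fresh compound solution for another 3 days. Intracellular bacteria quantified as CFU against untreated infected cells.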

MONO-MAC-6 = assay: Cytostatic activity against human MONO-MAC-6 cells assessed as reduction in cell viability incubated for 24 hrs by MTT assay; format: functional, cell-based; details: MONO-MAC-6, 24 h
How it was run: (§6)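 MTT viability assay after 24 h exposure of MonoMac6 human monocytic cells or HepG2 human hepatocellular carcinoma cells. Top concentration 200 μM. IC50 taken from dose-response curves as the concentration reducing viability to 50% of maximal.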

HepG2 = assay: Cytostatic activity against human HepG2 cells assessed as reduction in cell viability incubated for 24 hrs by MTT assay; format: functional, cell-based; details: HepG2, 24 h; how it was run: as §6
[9] = system: Mycobacterium tuberculosis; assay: Antimycobacterial activity against Mycobacterium tuberculosis H37Rv ATCC 27294 assessed as reduction in colony forming unit after 28 days by serial dilution method; format: functional, organism-based; details: time 28.0 day
How it was run: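 After the 4-week MIC incubation in Sula semisynthetic medium (pH 6.5), growth inhibition confirmed by plating on Löwenstein-Jensen solid medium and counting colony forming units.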

[10] = Selectivity index, ratio of IC50 for cytostatic activity against human HepG2 cells to MIC for antimycobacterial activity against Mycobacterium tuberculosis H37Rv ATCC 27294; format: toxicity, cell-based; details: read-out: Selectivity Index; how it was run: as §2
[11] = Selectivity index, ratio of IC50 for cytotoxicity against mouse bone marrow derived macrophages to MIC for antimycobacterial activity against Mycobacterium tuberculosis H37Rv ATCC 27294; format: toxicity; details: read-out: Selectivity Index
How it was run: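 Murine bone marrow-derived macrophages exposed for 48 h, top concentration 100 µM. Viability read by MTT and IC50 taken from dose-response curves. SI = IC50/MIC against H37Rv.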

[12] = Stability of the compound in serum free RPMI-1640 medium containing 2% DMSO at 1 mg/ml after 1 week by reverse phase HPLC analysis; details: time 1.0 weeks; how it was run: as §1
[13] = system: Mycobacterium tuberculosis; assay: […] antimycobacterial activity against Mycobacterium tuberculosis H37Rv ATCC 27294 infected in human MONO-MAC-6 cells assessed as reduction in colony forming unit at 250 uM for 6 days by colony counting based analysis; format: functional, organism-based; details: time 6.0 day; how it was run: as §5
[14] = system: Mycobacteroides abscessus; assay: Antimycobacterial activity against Mycobacterium abscessus ATCC 19977 assessed as reduction in colony forming unit after 7 days by serial dilution method; format: functional, organism-based; details: time 7.0 day; how it was run: as §3
[15] = Stability of the compound in complete RPMI-1640 medium containing 2% DMSO at 1 mg/ml after 24 hrs by reverse phase HPLC analysis; how it was run: as §1
[16] = system: Mycobacterium tuberculosis; assay: Antimycobacterial activity against Mycobacterium tuberculosis H37Rv ATCC 27294 assessed as reduction in bacterial growth after 28 days by serial dilution method; format: functional; details: H37Rv ATCC 27294, 672 h, time 28 day; how it was run: as §4
[17] = Stability of the compound in Sula's semisynthetic medium containing 10% DMSO assessed as 2-hydroxyacetyl-tuftsin derivative formation at pH 6.5 at 2 mg/ml after 4 weeks at 37 degree C by reverse phase HPLC analysis
How it was run: (§7)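 Conjugate incubated in Sula semisynthetic medium (pH 6.5) at 37 °C for 4 weeks. Decomposition to free salicylanilide and 2-hydroxyacetyl-tuftsin derivative followed by analytical RP-HPLC and mass spectrometry.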

[18] = Stability of the compound in Sula's semisynthetic medium containing 10% DMSO assessed as free salicylanilide formation at pH 6.5 at 2 mg/ml after 4 weeks at 37 degree C by reverse phase HPLC analysis; how it was run: as §7

Structure (SMILES)	Stability [1]	Retention_time [2]	Stability [3]	selectivity ratio [4]	MIC [5]	IC50 at 48 h [6]	MIC [7]	Activity [8]	IC50 (MONO-MAC-6)	IC50 (HepG2)	Activity [9]	selectivity ratio [10]	selectivity ratio [11]	Stability [12]	Activity [13]	Activity [14]	Stability [15]	MIC [16]	Stability [17]	Stability [18]
CCCCCCCCCC(=O)NCCCC[C@H](NC(=O)[C@@H]1CCCN1C(=O)[C@H](CCCCN)NC(=O)[C@@H](NC(=O)CO/N=C(\C)c1ccc(NC(=O)c2cc(Br)ccc2O)cc1)[C@@H](C)O)C(=O)NCC(=O)N[C@H](C(=O)N[C@@H](CCCCN)C(=O)N1CCC[C@H]1C(=O)N[C@@H](CCCCN)C(=O)NCC(=O)N[C@H](C(=O)N[C@@H](CCCCN)C(=O)N1CCC[C@H]1C(=O)N[C@@H](CCCCN)C(=O)NCC(=O)N[C@H](C(=O)N[C@@H](CCCCN)C(=O)N1CCC[C@H]1C(=O)N[C@@H](CCCCN)C(=O)NCC(N)=O)[C@@H](C)O)[C@@H](C)O)[C@@H](C)O ({Benzoyl(5-Br-2-OH)}-[X1]TKPK(Decanoyl)GTKPKGTKPKGTKPKG-NH2)	Stable	16.4 min	Unstable	0.3	76.7 µM (≈ 200 µg/mL)	71.9 µM	76.7 µM (≈ 200 µg/mL)	Active	24.9 µM	113 µM	Active	1.5	0.9	Stable	Active	Active	Stable			
C/C(=N\OCC(=O)N[C@H](C(=O)N[C@@H](CCCCN)C(=O)N1CCC[C@H]1C(=O)N[C@@H](CCCCN)C(=O)NCC(=O)N[C@H](C(=O)N[C@@H](CCCCN)C(=O)N1CCC[C@H]1C(=O)N[C@@H](CCCCN)C(=O)NCC(=O)N[C@H](C(=O)N[C@@H](CCCCN)C(=O)N1CCC[C@H]1C(=O)N[C@@H](CCCCN)C(=O)NCC(=O)N[C@H](C(=O)N[C@@H](CCCCN)C(=O)N1CCC[C@H]1C(=O)N[C@@H](CCCCN)C(=O)NCC(N)=O)[C@@H](C)O)[C@@H](C)O)[C@@H](C)O)[C@@H](C)O)c1ccc(NC(=O)c2cc(Br)ccc2O)cc1 ({Benzoyl(5-Br-2-OH)}-[X1]TKPKGTKPKGTKPKGTKPKG-NH2)	Stable	14.3 min	Unstable	> 2.5	40.8 µM (≈ 100 µg/mL)	> 100 µM		Active	> 200 µM	81.9 µM	Active	1	1.2	Stable	Active	Active	Stable	81.5 µM (≈ 200 µg/mL)	Stable	Stable
C/C(=N\OCC(=O)NCC(=O)N[C@@H](Cc1ccccc1)C(=O)N[C@@H](CC(C)C)C(=O)NCC(=O)N[C@H](C(=O)N[C@@H](CCCCN)C(=O)N1CCC[C@@H]1C(=O)N[C@H](CCCCN)C(=O)NCC(=O)N[C@@H](C(=O)N[C@H](CCCCN)C(=O)N1CCC[C@H]1C(=O)N[C@H](CCCCN)C(=O)NCC(=O)N[C@@H](C(=O)N[C@@H](CCCCN)C(=O)N1CCC[C@@H]1C(=O)N[C@H](CCCCN)C(=O)NCC(=O)N[C@@H](C(=O)N[C@H](CCCCN)C(=O)N1CCC[C@H]1C(=O)N[C@H](CCCCN)C(=O)NCC(N)=O)[C@H](C)O)[C@H](C)O)[C@H](C)O)[C@@H](C)O)c1ccc(NC(=O)c2cc(Br)ccc2O)cc1								inactive			Active				Active	Active			Stable	Stable
CCCCCCCCCCCCCCCC(=O)NCCCC[C@H](NC(=O)[C@@H]1CCCN1C(=O)[C@H](CCCCN)NC(=O)[C@@H](NC(=O)CO/N=C(\C)c1ccc(NC(=O)c2cc(Br)ccc2O)cc1)[C@@H](C)O)C(=O)NCC(=O)N[C@H](C(=O)N[C@@H](CCCCN)C(=O)N1CCC[C@H]1C(=O)N[C@@H](CCCCN)C(=O)NCC(=O)N[C@H](C(=O)N[C@@H](CCCCN)C(=O)N1CCC[C@H]1C(=O)N[C@@H](CCCCN)C(=O)NCC(=O)N[C@H](C(=O)N[C@@H](CCCCN)C(=O)N1CCC[C@H]1C(=O)N[C@@H](CCCCN)C(=O)NCC(N)=O)[C@@H](C)O)[C@@H](C)O)[C@@H](C)O ({Benzoyl(5-Br-2-OH)}-[X1]TKPK(Palmitoyl)GTKPKGTKPKGTKPKG-NH2)		18.4 min	Unstable	0.2	74.3 µM (≈ 200 µg/mL)	20.4 µM		Active	16.5 µM	37.6 µM	Active	0.4	0.2		Active	Active		92.9 µM (≈ 250 µg/mL)		
C/C(=N\OCC(=O)N[C@H](C(=O)N[C@@H](CCCCN)C(=O)N1CCC[C@H]1C(=O)N[C@@H](CCCCN)C(=O)NCC(N)=O)[C@@H](C)O)c1ccc(NC(=O)c2cc(Br)ccc2O)cc1 ({Benzoyl(5-Br-2-OH)}-[X1]TKPKG-NH2)		15.6 min	Unstable	> 9.2	174 µM (≈ 160 µg/mL)	> 100 µM		Active	> 200 µM	> 200 µM	Active	> 9.2	4.6		Active	Active		21.8 µM (≈ 20 µg/mL)		
